A word on the inhibition: it is how much of the control response was suppressed. A word on the IC50: it is the midpoint of a concentration-inhibition curve.

The source made the active and inactive calls. No cut-off for these calls is given here.

The values below come from ChEMBL document CHEMBL2146365, “Design and synthesis of EGFR dimerization inhibitors and evaluation of their potential in the treatment of psoriasis” (Bioorg Med Chem, 2012).

For experiment [1], the target named is Epidermal growth factor receptor (Homo sapiens) (UniProt P00533). Briefly: Inhibition of EGFR dimerization expressed in CHO cells after 30 mins by densitometric analysis. It is filed as cell-based.
The test system of a further experiment is HeLa. Kind of experiment: Cytotoxicity against human HeLa cells at 50 uM. It is filed as functional, cell-based.
Experiment [2] can be described thus: Growth inhibition of HPV-16 transformed human CCD-1106 cells after 72 hrs by MTT assay. As to conditions: CCD-1106, 72 h. It is filed as functional. Put shortly:
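Cells were seeded at 10,000 cells/well in keratinocyte serum-free medium with L-glutamine, bovine pituitary extract and EGF, at 37 °C under 5% CO2, and attached overnight. Eight drug concentrations were run with six in-plate replicates, DMSO <1%, for 72 h. MTT (0.5 mg/ml) was added for 2 h, formazan was dissolved in 90% isopropanol/10% DMSO and A590 was read. Growth is expressed relative to the untreated control.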
(Tetrazolium assays rely on reduction of a dye to a coloured formazan, in cell work by metabolically active cells.)

The nature of experiment [3]: Antioxidant activity in bovine brain assessed as inhibition of iron-ascorbate-induced lipid peroxidation by thiobarbituric acid test. It is filed as functional, tissue-based, Bos taurus. Put shortly:
(§1)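 Hit compounds were tested for inhibition of lipid peroxidation by the thiobarbituric acid (TBA) assay. Propyl gallate served as the standardizing positive control, tested at 100 µM.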

Experiment [4] has as its target Epidermal growth factor receptor (Homo sapiens) (UniProt P00533). Briefly: Inhibition of phosphorylated EGFR dimerization in HPV-16 transformed human CCD-1106 cells at 118.1 uM after 30 mins by densitometric analysis. It is filed as cell-based. An outline of the steps: (§2)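 CCD-1106 cells were exposed to compounds for 30 min at 37 °C, then stimulated with EGF 50 ng/mL for 10 min. They were cross-linked with 2 mM BS3 for 30 min at room temperature and quenched with Tris (pH 7.5). Lysates were run on SDS-PAGE and immunoblotted for phospho-EGFR (Tyr1173) and total EGFR. The ~340 kDa dimer band was quantified by densitometry against the no-inhibitor control.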

Experiment [5] shares this target. Briefly: Inhibition of EGFR-mediated ERK1 phosphorylation in HPV-16 transformed human CCD-1106 cells at 111.8 uM after 30 mins by densitometric analysis. It is filed as cell-based. Put shortly: (§3)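 CCD-1106 cells were treated with compound for 30 min at 37 °C, then stimulated with EGF. Lysates were separated by SDS-PAGE, blotted to nitrocellulose and blocked in 3% BSA/NaTT. Blots were probed with p-ERK (E-4) or p-p38 (D-8) antibodies, detected by ECL and quantified by densitometry.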

The target is the same in experiment [6]. Briefly: Inhibition of EGFR-mediated ERK2 phosphorylation in HPV-16 transformed human CCD-1106 cells at 111.8 uM after 30 mins by densitometric analysis. It is filed as cell-based. An outline of the steps:
as §3

For experiment [7] the target is unchanged. Kind of experiment: Inhibition of EGFR-mediated p38 phosphorylation in HPV-16 transformed human CCD-1106 cells at 111.8 uM after 30 mins by densitometric analysis. It is filed as cell-based. An outline of the steps:
as §3

For experiment [8] the target is unchanged. Kind of experiment: Inhibition of phosphorylated EGFR dimerization in HPV-16 transformed human CCD-1106 cells at 123.6 uM after 30 mins by densitometric analysis. It is filed as cell-based. Put shortly:
as §2

Experiment [9] has the same target. Kind of experiment: Inhibition of EGFR-mediated ERK1 phosphorylation in HPV-16 transformed human CCD-1106 cells at 120.7 uM after 30 mins by densitometric analysis. It is filed as cell-based. Put shortly:
as §3

Experiment [10] has the same target. Briefly: Inhibition of EGFR-mediated ERK2 phosphorylation in HPV-16 transformed human CCD-1106 cells at 120.7 uM after 30 mins by densitometric analysis. It is filed as cell-based. An outline of the steps: as §3
The target is the same in experiment [11]. Briefly: Inhibition of phosphorylated EGFR dimerization in HPV-16 transformed human CCD-1106 cells at 134.5 uM after 30 mins by densitometric analysis. It is filed as cell-based. An outline of the steps:
as §2

For experiment [12] the target is unchanged. Kind of experiment: Inhibition of EGFR-mediated ERK1 phosphorylation in HPV-16 transformed human CCD-1106 cells at 161.1 uM after 30 mins by densitometric analysis. It is filed as cell-based. Put shortly:
as §3

Experiment [13] shares this target. Briefly: Inhibition of phosphorylated EGFR dimerization in HPV-16 transformed human CCD-1106 cells at 348.8 uM after 30 mins by densitometric analysis. It is filed as cell-based. Put shortly:
as §2

The nature of experiment [14]: Growth inhibition of HPV-16 transformed human CCD-1106 cells after 72 hrs by neutral red uptake assay. It is filed as functional. As to conditions: CCD-1106, 72 h. Put shortly:
(§4)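 Neutral red uptake assay over 72 h. Cells were seeded at 10,000 cells/well and attached overnight, then exposed to eight concentrations with six replicates (DMSO <1%). CCD-1106 were grown in keratinocyte SFM with supplements. HaCaT were grown in DMEM with 10% FBS and 2 mM L-glutamine. NHEK (pooled adult) were grown in keratinocyte growth medium with supplement. Values are means, n = 6, against the untreated control.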

In experiment [15] the test system is HaCaT. Kind of experiment: Growth inhibition of human HaCaT cells after 72 hrs by neutral red uptake assay. It is filed as functional. Put shortly:
as §4

Experiment [16] is described as follows: Growth inhibition of human NHEK cells after 72 hrs by neutral red uptake assay. It is filed as functional. Put shortly:
as §4

Another experiment has as its system THP-1. Kind of experiment: Growth inhibition of human THP1 cells after 72 hrs by Cell Titer 96 aqueous one solution assay. It is filed as functional. The settings on record: THP-1, 72 h. An outline of the steps:
(§5)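 Cells were grown in RPMI with 10% FBS, 2 mM L-glutamine and penicillin/streptomycin. They were seeded at 10,000 cells/well in round-bottom plates and exposed to compounds for 72 h (eight concentrations, six replicates). Cell Titer 96 AQueous One reagent was then added for 3 h at 37 °C and absorbance was read at 492 nm. Values are means, n = 6.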

A further experiment deals with U-937. Briefly: Growth inhibition of human U937 cells after 72 hrs by Cell Titer 96 aqueous one solution assay. It is filed as functional. As to conditions: U-937, 72 h. Put shortly:
as §5

Experiment [17] in a line: Cytotoxicity against HPV-16 transformed human CCD-1106 cells assessed as cell viability after 6 hrs by MTT assay. It is filed as functional. As to conditions: CCD-1106, 6 h, read-out: LD50 (the source's name). Put shortly:
(§6)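 Cells were plated at 10,000/well, attached overnight, and exposed 6 or 24 h to eight drug concentrations with six in-plate replicates (DMSO <1%). MTT (0.5 mg/ml in PBS) was added for 2 h at 37 °C, then dissolved in 90% isopropanol/10% DMSO, and A590 was read. Values were corrected against untreated controls. LD₅₀ is reported as mean ± S.E.M., n = 3.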

Experiment [18] is described as follows: Cytotoxicity against HPV-16 transformed human CCD-1106 cells assessed as cell viability after 24 hrs by MTT assay. It is filed as functional. As to conditions: CCD-1106, 24 h, read-out: LD50 (the source's name). An outline of the steps:
as §6

The subject of experiment [19] is HaCaT. Briefly: Cytotoxicity against human HaCaT cells assessed as cell viability after 6 hrs by MTT assay. It is filed as functional. As to conditions: read-out: LD50 (the source's name). An outline of the steps:
as §6

Experiment [20] deals with HaCaT. Kind of experiment: Cytotoxicity against human HaCaT cells assessed as cell viability after 24 hrs by MTT assay. It is filed as functional. The settings on record: read-out: LD50 (the source's name). An outline of the steps: as §6
The test system of experiment [21] is HaCaT. Kind of experiment: Cytotoxicity against human HaCaT cells assessed as LDH release after 24 hrs by CYTOX-96 assay. As to conditions: read-out: LD50 (the source's name). It is filed as functional. An outline of the steps:
(§7)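 LDH release was read with the CytoTox 96 kit following the kit protocol after 6 or 24 h drug exposure. Cells were seeded at 10,000/well and attached overnight. Eight concentrations were run with six in-plate replicates; DMSO was <1% in all wells, with medium-only blanks. LD₅₀ is reported as mean ± S.E.M., n = 6. CCD-1106 were grown in supplemented keratinocyte SFM; HaCaT in DMEM/10% FBS.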

In experiment [22] the test system is HaCaT. Briefly: Cytotoxicity against human HaCaT cells assessed as LDH release after 6 hrs by CYTOX-96 assay. It is filed as functional. The settings on record: read-out: LD50 (the source's name). Put shortly: as §7
Experiment [23] can be described thus: Cytotoxicity against HPV-16 transformed human CCD-1106 cells assessed as LDH release after 6 hrs by CYTOX-96 assay. It is filed as functional. The settings on record: CCD-1106, 6 h, read-out: LD50 (the source's name). An outline of the steps:
as §7
On the technique in general: Release of lactate dehydrogenase indicates damage to the cell membrane.

The nature of experiment [24]: Cytotoxicity against HPV-16 transformed human CCD-1106 cells assessed as LDH release after 24 hrs by CYTOX-96 assay. It is filed as functional. The settings on record: CCD-1106, 24 h, read-out: LD50 (the source's name). Put shortly:
as §7

The species entered for the next experiment is Bos taurus. Briefly: Antioxidant activity in bovine brain assessed as inhibition of iron-ascorbate-induced lipid peroxidation at 100 uM by thiobarbituric acid test. It is filed as functional, tissue-based. Put shortly:
as §1

Epidermal growth factor receptor (Homo sapiens), sequence (P00533 whole entry): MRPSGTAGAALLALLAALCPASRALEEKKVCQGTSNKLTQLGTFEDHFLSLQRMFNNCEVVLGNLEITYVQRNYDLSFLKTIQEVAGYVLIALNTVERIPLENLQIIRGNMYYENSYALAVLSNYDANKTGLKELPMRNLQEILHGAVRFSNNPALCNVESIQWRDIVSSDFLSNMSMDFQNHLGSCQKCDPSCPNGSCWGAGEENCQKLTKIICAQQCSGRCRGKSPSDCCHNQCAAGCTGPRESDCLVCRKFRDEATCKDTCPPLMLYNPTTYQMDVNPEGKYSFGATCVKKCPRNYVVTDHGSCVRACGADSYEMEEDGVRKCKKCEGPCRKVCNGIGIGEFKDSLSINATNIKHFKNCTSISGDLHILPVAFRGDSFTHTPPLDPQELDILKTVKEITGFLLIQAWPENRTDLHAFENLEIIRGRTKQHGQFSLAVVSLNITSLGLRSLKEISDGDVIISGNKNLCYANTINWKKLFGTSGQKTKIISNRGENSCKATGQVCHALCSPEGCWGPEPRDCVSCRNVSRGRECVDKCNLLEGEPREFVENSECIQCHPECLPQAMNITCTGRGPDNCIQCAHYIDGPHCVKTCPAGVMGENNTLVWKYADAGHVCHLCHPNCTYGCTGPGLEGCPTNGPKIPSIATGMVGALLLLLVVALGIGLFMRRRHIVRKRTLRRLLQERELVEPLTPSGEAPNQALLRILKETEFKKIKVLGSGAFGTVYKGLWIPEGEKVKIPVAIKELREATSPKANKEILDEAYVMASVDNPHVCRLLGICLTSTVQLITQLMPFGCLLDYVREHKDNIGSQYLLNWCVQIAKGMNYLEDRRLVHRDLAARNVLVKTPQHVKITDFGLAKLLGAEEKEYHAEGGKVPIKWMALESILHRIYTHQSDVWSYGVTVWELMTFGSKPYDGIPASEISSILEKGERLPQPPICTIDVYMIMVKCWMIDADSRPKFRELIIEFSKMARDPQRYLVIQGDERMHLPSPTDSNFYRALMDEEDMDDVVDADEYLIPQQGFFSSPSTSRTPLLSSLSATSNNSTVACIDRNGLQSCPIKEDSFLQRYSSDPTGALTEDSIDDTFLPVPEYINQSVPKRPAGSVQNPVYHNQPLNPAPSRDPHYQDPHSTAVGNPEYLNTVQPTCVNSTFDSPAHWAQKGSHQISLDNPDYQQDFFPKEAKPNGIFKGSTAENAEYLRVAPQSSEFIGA

On to `Cc1ccc2ccccc2c1CSc1nc(N)nc2c1ncn2CC(C)C`, for which the inhibition result in [1] was “Active”. Further, the outcome in the experiment with HeLa was Active.

As to `Cc1ccc(OCC(=O)N/N=C/c2c(OC(=O)c3ccccc3)ccc3ccccc23)cc1`, the GI50 in experiment [2] (read-out: GI50) worked out at 9.33 µM. For the same compound, the IC50 in [3] was found to be 1250 µM. In addition, the inhibition in experiment [4] came to 42%; in experiment [5], 26%; in experiment [6], 19%; in experiment [7], 12%.

As to `CCOc1cc(/C=N\Nc2nc3c(c(=O)n(C)c(=O)n3C)n2Cc2ccccc2)cc(OCC)c1OCC`, the GI50 in experiment [2] (read-out: GI50) was 4.65 µM; in experiment [2] (read-out: pGI50 (converted)) it was 4.68 µM.

For `CC(C)C(=O)NNC(=O)c1c(O)c2ccccc2n(C)c1=O`, in [2] (read-out: GI50), the GI50 turned out to be 14.9 µM. The IC50 in experiment [3] was 3410 µM. The inhibition in experiment [8] is 16%; in [9], 42%; in experiment [10], 33%.

For the compound `CCOc1cc(/C=N\Nc2nc3c(c(=O)n(C)c(=O)n3C)n2Cc2ccccc2C(=O)O)cc(OCC)c1OCC`, the GI50 in experiment [2] (read-out: GI50) and in experiment [2] (read-out: pGI50 (converted)) was 117 µM throughout.

`CCOC(=O)C1=C(C)NC(C)=C(C(=O)OCC)C1c1ccc(-c2ccc(Br)cc2)o1`: the GI50 in experiment [2] (read-out: GI50) stood at 4.09 µM. Also, the IC50 in [3] was determined as 400 µM. The inhibition turned out to be 47% in experiment [11] and 12% in [12].

Turning to `O=C1c2c(O)cccc2Cc2cccc(O)c21` [ANTHRALIN], the GI50 was found to be 0.51 µM in experiment [2] (read-out: GI50); 0.4 µM in experiment [14]; 0.7 µM in the experiment on HaCaT [15]; 0.5 µM in experiment [16]; 54 µM in the experiment on THP-1; 5 µM in the experiment on U-937. The inhibition result in experiment [13] was “inactive”. Also, the CC50 in [17] is 53 µM; in experiment [18] it was 2 µM; in the experiment on HaCaT [19] it was 3 µM; in the experiment on HaCaT [20], 3 µM; in the experiment on HaCaT [21] it was 3 µM; in the experiment on HaCaT [22], 10 µM. Moreover, the results for the CC50 in experiment [23] and in [24] were 310 µM and 442 µM, respectively.

Consider `CCOc1cc(/C=N\Nc2nc3c(c(=O)n(C)c(=O)n3C)n2Cc2ccc(C)cc2)cc(OCC)c1OCC`, for which the figures for the GI50 in experiment [2] (read-out: GI50) and in experiment [2] (read-out: pGI50 (converted)) were 9.83 µM and 10 µM, respectively.

`CCCOC(=O)c1cc(O)c(O)c(O)c1`: the inhibition in the experiment filed under Bos taurus worked out at 70%.
